The text below walks through data of ChEMBL document CHEMBL4145607, “Tamarixetin Exhibits Anti-inflammatory Activity and Prevents Bacterial Sepsis by Increasing IL-10 Production” (J Nat Prod, 2018).

For series [1], the system named is BMDC. Nature of the series: Inhibition of LPS-induced immune response in C57BL/6 mouse BMDC assessed as reduction in IL-12p70 secretion at 25 uM treated 6 hrs post LPS-challenge measured after 30 mins by ELISA. Type of series: functional, cell-based. The method, boiled down: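 Bone marrow DCs from 6-week-old female C57BL/6 mice, RBC-lysed, cultured in RPMI-1640/10% FBS with 10 ng/mL rmGM-CSF, 37 °C, 5% CO2. Cells given LPS 50 ng/mL for 6 h, then 25 μM compound added for 30, 60, 90 or 120 min. Supernatant TNF-α, IL-6, IL-10, IL-12p70 measured by sandwich ELISA. Mean ± SEM, compared with LPS-only DCs.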

Series [2] has as its system Mus musculus. Nature of the series: Antiinflammatory activity in Balb/c mouse model of LPS-induced endotoxemia assessed as reduction in serum ALT level at 1 mg/kg, ip pretreated for 1 hr followed by LPS-challenge measured after 12 hrs by ELISA. Type of series: functional, organism-based. The method, boiled down:
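In BALB/c mice, 1 mg·kg−1 i.p. was given 1 h before LPS 10 mg·kg−1 i.p. After 12 h, serum AST, ALT and BUN were measured by ELISA. Means ± SEM.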

The test system of series [3] is BMDC. Nature of the series: Inhibition of LPS-induced immune response in C57BL/6 mouse BMDC assessed as reduction in IL-12p70 secretion up to 25 uM pretreated for 30 mins followed by LPS-challenge measured after 6 hrs by ELISA. Type of series: functional, cell-based. In outline:
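Mouse BMDCs (female C57BL/6 bone marrow, GM-CSF-derived, ≥90% CD11c+ on day 7) pretreated 30 min with graded compound concentrations, then stimulated with LPS 50 ng/mL for 6 h. Supernatant TNF-α, IL-6, IL-10 and IL-12p70 quantified by sandwich ELISA. Mean ± SEM vs LPS-only cells; experiments repeated at least three times.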

Series [4] concerns Mus musculus. In words: Antiinflammatory activity in Balb/c mouse model of LPS-induced endotoxemia assessed as increase in IL10 producing monocyte/macrophage in splenocyte at 1 mg/kg, ip pretreated for 1 hr followed by LPS-challenge measured after 12 hrs by flow cytometric analysis. Type of series: functional, organism-based.
The target in series [5] is T1, Toll-like receptor 4 (Mus musculus) (UniProt Q9QUK6).
T1 sequence (whole entry): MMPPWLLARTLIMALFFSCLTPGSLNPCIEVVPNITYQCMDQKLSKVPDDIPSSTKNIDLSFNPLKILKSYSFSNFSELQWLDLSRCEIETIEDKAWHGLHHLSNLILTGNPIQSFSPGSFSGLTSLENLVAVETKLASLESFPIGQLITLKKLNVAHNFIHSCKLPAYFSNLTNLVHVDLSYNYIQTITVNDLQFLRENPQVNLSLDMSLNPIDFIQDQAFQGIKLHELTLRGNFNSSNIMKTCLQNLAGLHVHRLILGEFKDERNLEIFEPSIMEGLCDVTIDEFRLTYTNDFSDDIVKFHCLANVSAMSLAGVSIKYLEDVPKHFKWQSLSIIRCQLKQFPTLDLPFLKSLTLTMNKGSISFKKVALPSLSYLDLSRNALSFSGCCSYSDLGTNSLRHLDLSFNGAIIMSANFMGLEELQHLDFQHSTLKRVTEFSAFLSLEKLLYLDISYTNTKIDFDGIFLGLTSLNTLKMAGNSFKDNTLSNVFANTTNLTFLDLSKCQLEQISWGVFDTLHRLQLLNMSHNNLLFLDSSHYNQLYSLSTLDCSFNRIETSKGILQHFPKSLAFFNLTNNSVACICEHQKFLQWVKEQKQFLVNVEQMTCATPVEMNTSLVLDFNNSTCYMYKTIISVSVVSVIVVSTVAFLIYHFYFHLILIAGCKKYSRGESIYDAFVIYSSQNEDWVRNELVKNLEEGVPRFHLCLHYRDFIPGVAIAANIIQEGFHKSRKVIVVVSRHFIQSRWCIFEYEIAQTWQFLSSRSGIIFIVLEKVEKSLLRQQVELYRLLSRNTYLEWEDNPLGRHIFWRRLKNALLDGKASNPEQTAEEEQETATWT
In words: Inhibition of LPS-induced TLR4 activation in C57BL/6 mouse BMDC assessed as reduction in IkappaBalpha degradation at 25 uM pretreated for 30 mins followed by LPS-challenge measured after 15 to 90 mins by Western blot analysis. Type of series: cell-based. The method, boiled down:
(§1)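 BMDCs were pretreated 30 min with 25 μM compound, then stimulated with LPS 50 ng·mL−1 for the indicated times. Lysates (25 μg protein) were run on 10% SDS-PAGE and immunoblotted for phospho/total ERK, JNK, p38 and Akt, plus COX-2, IκBα and α-tubulin, with ECL detection. Representative of three experiments.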

Series [6] has as its system BMDC. Nature of the series: Inhibition of Escherichia coli DH5alpha infection-induced immune response in C57BL/6 mouse BMDC assessed as increase in IL10 secretion at 25 uM pretreated for 30 mins followed by Escherichia coli DH5alpha infection for 6 hrs by ELISA. Type of series: functional, cell-based. The method, boiled down:
(§2)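 C57BL/6 BMDCs received 25 μM compound and E. coli DH5α, 3 × 10^6 CFU·mL−1. Schedules were: compound 30 min before a 6 h infection; co-addition for 6 h; or compound for 30, 60, 90 or 120 min plus 6 h infection. Supernatant TNF-α, IL-6, IL-10 and IL-12p70 were measured by ELISA. At least three experiments in triplicate.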

Series [7] deals with BMDC. In words: Inhibition of Escherichia coli DH5alpha infection-induced immune response in C57BL/6 mouse BMDC assessed as reduction in IL-12p70 secretion at 25 uM pretreated for 60 to 120 mins followed by Escherichia coli DH5alpha infection for 6 hrs by ELISA. Type of series: functional, cell-based. In outline: as §2
Series [8] concerns BMDC. In words: Cytotoxicity against C57BL/6 mouse BMDC assessed as effect on cell viability up to 100 uM after 24 hrs by luminescence assay. Type of series: cell-based. In outline:
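BMDCs came from C57BL/6 marrow cultured 7 days with 10 ng·mL−1 GM-CSF. Cells at 1 × 10^4 per well were incubated 24 h with 6.25–200 μM compound, with DMSO and H2O2 controls. Viability was read as ATP by luminescence. Means ± SEM.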

In series [9] the test system is BMDC. In words: Inhibition of Escherichia coli DH5alpha infection-induced immune response in C57BL/6 mouse BMDC assessed as reduction in IL-6 secretion at 25 uM pretreated for 30 mins followed by Escherichia coli DH5alpha infection for 6 hrs by ELISA. Type of series: functional, cell-based. In outline: as §2
The subject of series [10] is Mus musculus. In words: Antiinflammatory activity in Balb/c mouse model of LPS-induced endotoxemia assessed as reduction in serum TNFalpha level at 1 mg/kg, ip pretreated for 1 hr followed by LPS-challenge measured after 2 hrs by ELISA. Type of series: functional, organism-based. The method, boiled down: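 BALB/c mice were dosed with 1 mg·kg−1 i.p. 1 h before LPS 10 mg·kg−1 i.p. Serum was taken 2 h later, and TNF-α, IL-6 and IL-10 were measured by sandwich ELISA. Means ± SEM.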

Series [11] deals with T1, Toll-like receptor 4 (Mus musculus). Nature of the series: Inhibition of LPS-induced TLR4 activation in C57BL/6 mouse BMDC assessed as reduction in ERK phosphorylation at 25 uM pretreated for 30 mins followed by LPS-challenge measured after 15 to 90 mins by Western blot analysis. Type of series: cell-based. The method, boiled down: as §1

The structures appear in SMILES notation. The source made the active and inactive calls. The rule behind the calls is not given here.

Take `COc1ccc(-c2oc3cc(O)cc(O)c3c(=O)c2O)cc1O` [TAMARIXETIN]: the inhibition entry (with BMDC [1]; with BMDC [3]; in [5]; with BMDC [6]; in the series on BMDC [9]) was “Active” throughout. The outcome with Mus musculus [2], in the series on Mus musculus [4] and with Mus musculus [10] was Active. The inhibition entry (with BMDC [7]; in series [11]) was “inactive” throughout. For the same compound, the Activity result with BMDC [8] is “Non-Toxic”.
